{"source": "paper PMC7771250", "about": "(ACS Infectious Diseases, 2020)", "key": {"[1]": {"system": "LC3B", "assay": "LC3B immunostaining autophagy assay, average of four cell lines", "format": "cell-based", "conditions": "for EC50: 16 h, read-out: autophagy EC50"}, "[2]": {"system": "LC3B", "assay": "LC3B immunostaining autophagy assay in Vero E6 cells", "format": "cell-based, monkey", "conditions": "Vero E6, about 16 h; for LC3B spot accumulation: 50 to 0.02 μM", "summary_of_the_method": "(§1)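 Cells were seeded overnight to 60% confluence and dosed at 8 points, 1:3 from 50 μM to 0.02 μM. They were fixed in ice-cold methanol for 10 min at −30 °C, blocked, and stained with rabbit anti-LC3B for 2 h at RT, AlexaFluor-647 anti-rabbit for 1 h, and Hoechst. Six fields per well were imaged. Spot count was normalized to DMSO (0%) and a reference (100%). Points with viability below 20% were excluded.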"}, "[3]": {"system": "Vero E6 cells", "assay": "Cell", "format": "cell-based, monkey"}, "[4]": {"system": "acidic organelles", "assay": "LysoTracker Deep Red staining in Vero E6 cells", "format": "cell-based, monkey"}, "[5]": {"system": "Vero E6 cells", "conditions": "for cytotoxicity (reduction of cell viability): at 30.0 μM; for CC50: read-out: CPE CC50, uninfected Vero E6, 72 h; for cell toxicity in the CPE counter assay: Vero E6, up to 30.0 μM"}, "[6]": {"conditions": "cited from earlier work; for T1/2: 85 (chloroquine)"}, "[7]": {"assay": "in vitro", "conditions": "human"}, "[8]": {"system": "Vero E6 cells", "conditions": "drug-repurposing screen in Vero E6 cells; cited from earlier work"}, "[9]": {"system": "SARS-CoV-2", "assay": "microbe, parasite or virus in culture", "format": "cell-based, SARS CoV-2 (USA_WA1/2020)", "conditions": "Severe acute respiratory syndrome coronavirus 2, Vero C1008, 72 h, read-out: CPE EC50, Vero E6, 72 h; table: mean ± confidence interval"}, "[10]": {"system": "SARS-CoV-2 spike pseudotyped particle (PP)", "assay": "microbe, parasite or virus in culture", "format": "cell-based", "conditions": "Severe acute respiratory syndrome coronavirus 2, HEK-293T, 48 h, read-out: PP EC50"}, "[11]": {"system": "SARS-CoV-2", "conditions": "similar CPE assay with SARS-CoV-2 in Vero E6 cells; cited from earlier work"}, "[12]": {"system": "SARS-CoV-2", "conditions": "Vero E6, OpenData Portal screening data, Figure S14; cited from earlier work"}, "[13]": {"system": "Vero E6 cells", "conditions": "Vero E6, OpenData Portal screening data, Figure S14; cited from earlier work"}, "[14]": {"conditions": "cited from earlier work"}, "[15]": {"system": "LC3B", "assay": "LC3B immunostaining autophagy assay in Huh-7.5 cells", "format": "cell-based, human", "summary_of_the_method": "as §1"}, "[16]": {"system": "SARS-CoV-2", "format": "cell-based", "conditions": "EpiAirway, positive control"}, "[17]": {"system": "human bronchial epithelial cells", "conditions": "LDH release, 24 and 96 h"}}, "note": "Read-outs that look alike come from different tables or passages of the source.", "data": [{"molecule": "CN(C)CCCN1c2ccccc2CCc2ccc(Cl)cc21", "note": "[clomipramine]", "values": [{"measurement": "LC3B increase across the cell lines", "setting": "[1]; Vero E6, HeLa, HEK293T, Huh-7.5", "result": "effective in increasing LC3B in all cell lines except for Vero E6"}, {"measurement": "increase of LC3B spot count", "setting": "[2]; normalized to DMSO (0%) and CQ (100%)", "result": 40, "unit": "%"}, {"measurement": "cytotoxicity on the basis of nuclei counts", "setting": "[3]; Vero E6, at 50 μM", "result": "not cytotoxic"}, {"measurement": "LysoTracker staining", "setting": "[4]", "result": "dramatic elevations in LysoTracker relative spot intensity"}, {"measurement": "cytotoxicity (reduction of cell viability)", "setting": "[5]; Vero E6", "result": "less than 20%"}, {"measurement": "CC50", "setting": "[5]", "result": "> 30", "unit": "µM"}, {"measurement": "Vd", "setting": "[6]", "result": "high Vd"}, {"measurement": "CC50", "setting": "[7]", "result": "18.6 ± 0.29", "unit": "µM"}, {"measurement": "CC50", "setting": "[8]", "result": "> 30", "unit": "µM"}]}, {"molecule": "CCN(CCO)CCCC(C)Nc1ccnc2cc(Cl)ccc12", "note": "(centres unmarked) [hydroxychloroquine]", "values": [{"measurement": "EC50", "setting": "[9]", "result": 4.47, "unit": "µM"}, {"measurement": "EC50", "setting": "[1]", "result": "6.55 ± 6.67", "unit": "µM"}, {"measurement": "EC50", "setting": "[10]", "result": "2.19 ± 0.07", "unit": "µM"}, {"measurement": "cell toxicity in the CPE counter assay", "setting": "[5]", "result": "no associated cell toxicity"}, {"measurement": "CC50", "setting": "[5]", "result": "> 30", "unit": "µM"}, {"measurement": "EC50", "setting": "[11]", "result": 9.21, "unit": "µM"}, {"measurement": "T1/2", "setting": "[6]; 86 (hydroxychloroquine)", "result": "~40", "unit": "days"}, {"measurement": "absorption", "setting": "[6]; ref 82 (clomipramine), 86 (hydroxychloroquine)", "result": "rapid and complete absorption"}, {"measurement": "CC50", "setting": "[7]", "result": "16.7 ± 20.3", "unit": "µM"}]}, {"molecule": "CO/C1=C\\C(C)=C\\[C@@H](C)[C@@H](O)[C@@H](C)C/C(C)=C/C=C/[C@H](OC)[C@@H]([C@@H](C)[C@@H](O)[C@H](C)[C@@]2(O)C[C@@H](O)[C@H](C)[C@@H](C(C)C)O2)OC1=O", "note": "[Bafilomycin A1]", "values": [{"measurement": "SARS-CoV-2 CPE inhibition", "setting": "[12]", "result": "able to block SARS-CoV-2 CPE at nontoxic nanomolar concentrations"}, {"measurement": "cytotoxicity", "setting": "[13]", "result": "highly cytotoxic"}]}, {"molecule": "CCN(CC)CCCC(C)Nc1ccnc2cc(Cl)ccc12", "note": "(centres unmarked) [chloroquine]", "values": [{"measurement": "EC50", "setting": "[9]", "result": 2.01, "unit": "µM"}, {"measurement": "EC50", "setting": "[1]", "result": "3.29 ± 1.86", "unit": "µM"}, {"measurement": "EC50", "setting": "[10]", "result": "1.37 ± 0.1", "unit": "µM"}, {"measurement": "cell toxicity in the CPE counter assay", "setting": "[5]", "result": "no associated cell toxicity"}, {"measurement": "CC50", "setting": "[5]", "result": "> 30", "unit": "µM"}, {"measurement": "EC50", "setting": "[11]", "result": 42, "unit": "µM"}, {"measurement": "T1/2", "setting": "[6]; 86 (hydroxychloroquine)", "result": "30 to 60", "unit": "days"}, {"measurement": "plasma bound", "setting": "[6]", "result": "50–70%"}, {"measurement": "CC50", "setting": "[7]", "result": "12 ± 0.51", "unit": "µM"}]}, {"molecule": "CCN(CC)CCNc1ccc(CO)c2sc3ccccc3c(=O)c12", "note": "[hycanthone]", "values": [{"measurement": "EC50", "setting": "[9]", "result": "5.79 ± 0.26", "unit": "µM"}, {"measurement": "EC50", "setting": "[1]", "result": "7.35 ± 4.7", "unit": "µM"}, {"measurement": "LC3B spot accumulation", "setting": "[2]", "result": "maximal spot counts"}, {"measurement": "cells killed", "setting": "[3]; Vero E6, at 50 μM", "result": "approximately 60%"}, {"measurement": "EC50", "setting": "[10]", "result": "1.88 ± 0.08", "unit": "µM"}, {"measurement": "cytotoxicity (reduction of cell viability)", "setting": "[5]; Vero E6", "result": "~100", "unit": "%"}, {"measurement": "absorption", "setting": "[14]; monkey", "result": "well-absorbed in monkey"}, {"measurement": "T1/2", "setting": "[14]; species not given, human data lacking", "result": "0.12 to 0.21", "unit": "days"}, {"measurement": "CC50", "setting": "[7]", "result": "11.7 ± 0.49", "unit": "µM"}]}, {"molecule": "CC(C)(O)CNc1ncc(-c2ccnc(Nc3ccnc(Cl)c3)n2)c(CC2CC2)n1", "note": "[VPS34-IN-1]", "values": [{"measurement": "SARS-CoV-2 CPE inhibition", "setting": "[12]", "result": "potently inhibited the SARS-CoV-2 CPE at concentrations that were not cytotoxic"}, {"measurement": "cytotoxicity", "setting": "[13]", "result": "cytotoxicity was observed at higher concentrations"}]}, {"molecule": "OC(c1cc(C(F)(F)F)nc2c(C(F)(F)F)cccc12)C1CCCCN1", "note": "(centres unmarked) [mefloquine]", "values": [{"measurement": "EC50", "setting": "[9]", "result": "3.85 ± 0.24", "unit": "µM"}, {"measurement": "LC3B spot accumulation", "setting": "[2]", "result": "ineffective at inducing LC3B spot accumulation"}, {"measurement": "cytotoxicity on the basis of nuclei counts", "setting": "[3]; Vero E6, at 50 μM", "result": "completely toxic"}, {"measurement": "toxicity in the LysoTracker assay", "setting": "[3]; Vero E6, highest concentration (50 μM)", "result": "toxic at the highest concentration"}, {"measurement": "EC50", "setting": "[15]; Homo sapiens, Huh7.5, read-out: autophagy EC50", "result": 7.3, "unit": "µM"}, {"measurement": "LC3B spot counts", "setting": "[15]; Huh-7.5", "result": "increased LC3B spot counts even at low concentrations"}, {"measurement": "LysoTracker staining", "setting": "[4]", "result": "dramatic elevations in LysoTracker relative spot intensity"}, {"measurement": "EC50", "setting": "[10]", "result": "8.84 ± 0.64", "unit": "µM"}, {"measurement": "cytotoxicity", "setting": "[5]; at 15.0 to 30.0 μM, Vero E6", "result": 100, "unit": "%"}, {"measurement": "EC50", "setting": "[11]", "result": 7.11, "unit": "µM"}, {"measurement": "CC50", "setting": "[7]", "result": "5.4 ± 0.01", "unit": "µM"}, {"measurement": "CC50", "setting": "[8]", "result": "> 18.5", "unit": "µM"}]}, {"molecule": "CCC(CC)COC(=O)[C@H](C)N[P@](=O)(OC[C@H]1O[C@@](C#N)(c2ccc3c(N)ncnn23)[C@H](O)[C@@H]1O)Oc1ccccc1", "note": "[remdesivir]", "values": [{"measurement": "EC50", "setting": "[9]", "result": 7.04, "unit": "µM"}, {"measurement": "reduction of viral titers", "setting": "[16]", "result": "highly effective in reducing viral titers"}, {"measurement": "cell toxicity in the CPE counter assay", "setting": "[5]", "result": "no apparent cytotoxicity"}, {"measurement": "cytotoxicity in EpiAirway", "setting": "[17]", "result": "without any cytotoxicity"}]}]}
